Data as given in PubChem BioAssay.
Activity calls are given as the source filed them.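 How the source made its calls, unless noted: active means viability at or under a set limit in both replicates, limit being median viability minus 3 SD (cut at about 48% in these data, passing the limit was not always enough); inconclusive means at or under the limit in just one replicate; inactive means at or above the limit in both replicates.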

Key:
[1] = reducers of endogenous Her2 protein level, primary screen, SKBR3 breast tumor cells, AlphaScreen, ATP viability (AID 461;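 active means Her2 level under about 52% in both replicate screens, with viability over 70% of control, limit read from the data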;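 on Her2 level: lower value means less Her2 protein in the cells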;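 on viability: percent of carrier control wells set as 100% viability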); conditions: 18-24 h, measured here: SKBR3 viability, ATP luminescence, at 10 µM
[2] = molecular target: Receptor tyrosine-protein kinase erbB-2 (Homo sapiens) (UniProt P04626); experiment: as above; conditions: 18-24 h, at 10 µM, stronger effect = lower value
[3] = SK-BR-3 cell growth inhibitors, pilot screen, 24 h, human (AID 572;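 active means viability at or below 10% of carrier control in both of two separate runs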;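 further: compound exposure lasted between 18 and 24 h rather than exactly 24 h; 100% = carrier-treated control wells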); conditions: SK-BR-3 viability, CellTiter-Glo luminescence, at 10 µM, stronger effect = lower value
[4] = HUVEC growth inhibition – cell-based, human, primary screen (AID 575;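 active means viability at or below 30% in both replicate assays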;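 further: 100% = median of untreated cell wells with 0.1% DMSO on each plate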); conditions: HUVEC proliferation, CellTiter-Glo luminescence, 72 h; at 10 µM; stronger effect = lower value
In short: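 Test system: primary human umbilical vein endothelial cells; medium: endothelial basal medium with 2% FBS plus growth supplements; dosing: 10 µM compound only; times: 72 h treatment at 37 °C; signal: CTG luminescence; read-out: % viability relative to median vehicle-well signal on each plate; control set: vehicle and MePR control wells; plate: 384-well, collagen-coated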

[5] = growth inhibitors of H69AR lung tumor, primary screen, human, duplicate replicates (AID 580); conditions: H69AR lung tumor cells viability, ATP luminescence, 72 h; at 10 µM; stronger effect = lower value;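 further: 100% = mean luminescence of untreated wells and 0% = no signal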
[6] = reversal of MRP1-mediated doxorubicin resistance, pilot screen, H69AR cells, doxorubicin co-treatment (AID 601;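 active means viability loss from added drug above about 55%, and viability with drug at most 40%, in both replicates, limit read from the data, passing the limit was not always enough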); conditions: CellTiter-Glo, 72 h, at 10 µM; for differential viability (reversal): stronger effect = higher value
[7] = 384-well plate pilot, post-Golgi transport modulator project, inhibition of yeast transport mutant growth (AID 636; in the data active means inhibition above about 31%); conditions: absorbance 615 nm, about 18 h, stronger effect = higher value
[8] = growth suppression of yeast trafficking mutant, preliminary HTS, modulators of trafficking downstream of Golgi apparatus project, 1536-format plate, OD 615 nm (AID 637; in the data active means inhibition above about 30%); conditions: yeast transport mutant growth, absorbance 615 nm, 18 h; stronger effect = higher value
[9] = H69AR cells + 2 uM doxorubicin, measured here: viability with 2 uM doxorubicin, stronger effect = lower value
[10] = H69AR cells, compound alone cytotoxicity

Sequence of Receptor tyrosine-protein kinase erbB-2 (Homo sapiens) (P04626 whole entry, looked up): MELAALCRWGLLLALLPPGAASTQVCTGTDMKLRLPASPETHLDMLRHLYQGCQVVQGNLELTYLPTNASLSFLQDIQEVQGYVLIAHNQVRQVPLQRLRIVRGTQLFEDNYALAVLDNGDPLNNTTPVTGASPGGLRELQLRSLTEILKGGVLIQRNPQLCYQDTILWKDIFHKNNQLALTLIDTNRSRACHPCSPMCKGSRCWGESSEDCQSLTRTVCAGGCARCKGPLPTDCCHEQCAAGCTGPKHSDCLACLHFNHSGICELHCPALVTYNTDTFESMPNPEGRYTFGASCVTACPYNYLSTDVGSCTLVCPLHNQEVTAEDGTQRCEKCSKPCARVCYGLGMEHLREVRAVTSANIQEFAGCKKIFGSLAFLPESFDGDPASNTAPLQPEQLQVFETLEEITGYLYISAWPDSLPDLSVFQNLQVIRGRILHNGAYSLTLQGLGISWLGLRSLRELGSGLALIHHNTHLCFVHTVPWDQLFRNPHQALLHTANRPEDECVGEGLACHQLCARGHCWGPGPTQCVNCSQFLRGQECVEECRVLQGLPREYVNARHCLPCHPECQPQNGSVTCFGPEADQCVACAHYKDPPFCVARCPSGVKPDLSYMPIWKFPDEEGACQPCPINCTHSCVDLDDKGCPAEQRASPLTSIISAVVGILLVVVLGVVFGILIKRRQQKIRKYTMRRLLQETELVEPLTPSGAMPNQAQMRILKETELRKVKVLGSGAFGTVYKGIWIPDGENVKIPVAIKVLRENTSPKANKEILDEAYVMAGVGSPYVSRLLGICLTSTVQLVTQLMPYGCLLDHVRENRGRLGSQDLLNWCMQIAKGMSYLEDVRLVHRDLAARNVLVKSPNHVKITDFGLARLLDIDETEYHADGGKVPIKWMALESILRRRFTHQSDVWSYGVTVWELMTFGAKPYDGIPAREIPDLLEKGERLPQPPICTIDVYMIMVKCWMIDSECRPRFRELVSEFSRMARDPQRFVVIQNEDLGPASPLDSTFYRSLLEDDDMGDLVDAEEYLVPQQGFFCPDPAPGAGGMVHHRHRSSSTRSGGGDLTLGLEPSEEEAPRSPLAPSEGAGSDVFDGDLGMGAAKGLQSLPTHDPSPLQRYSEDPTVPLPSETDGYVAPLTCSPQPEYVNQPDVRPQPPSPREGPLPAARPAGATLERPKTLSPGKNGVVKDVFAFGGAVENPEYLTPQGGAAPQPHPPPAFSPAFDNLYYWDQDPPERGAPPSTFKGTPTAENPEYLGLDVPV

Row | Compound | viability [1] [%] | Her2 level [2] | viability [3] | viability [4] | viability [5] | differential viability (reversal) ([6]; H69AR cells + 2 uM doxorubicin) | viability [6, 9] [%] | viability [6, 10] [%] | inhibition [7] | inhibition [8]
1 | O=C(NCc1ccco1)C1CCN(C(=O)c2cc3sccc3n2Cc2ccc(F)cc2)CC1 | 94.5 | 62.5% (inactive) | 94.5% (inactive) | 56.1% (inactive) | 67.1% (inactive) | -6.56% (inactive) | 73.7 | 67.1 | -5.87% (inactive) | 5.74% (inactive)
2 | CC1(C)CC(CCNC(=O)c2ccco2)CC(C)(C)N1 | 106 | 92% (inactive) | 106% (inactive) | 84.2% (inactive) | 98.8% (inactive) | 2.95% (inactive) | 95.8 | 98.8 | -3.73% (inactive) | -4.76% (inactive)
3 | O=C(CCSc1ccccc1)N1CCN(C(=O)c2ccco2)CC1 | 99 | 99.5% (inactive) | 99% (inactive) | 93.1% (inactive) | 95.1% (inactive) | 11% (inactive) | 84.1 | 95.1 | -0.79% (inactive) | -0.32% (inactive)
4 | Cc1cc(NC(=O)CSc2nc3ccccc3n2CC(=O)N2CCCCC2)no1 | 78 | 70% (inactive) | 78% (inactive) | 103% (inactive) | 86.2% (inactive) | 8.37% (inactive) | 77.8 | 86.2 | -5.54% (inactive) | 3.61% (inactive)
5 | CCOC(=O)C1CCN(C(c2cc3cc(C)cc(C)c3[nH]c2=O)c2nnnn2C2CCCCC2)CC1 (stereo not given) | 69.5 | 80% (inactive) | 69.5% (inactive) | 57.3% (inactive) | 62.8% (inactive) | 5.56% (inactive) | 57.2 | 62.8 | -2.6% (inactive) | 2.38% (inactive)
6 | CCOC(=O)c1c(C)[nH]c(C(=O)Cn2c(=O)oc3ccccc32)c1C | 102 | 93.5% (inactive) | 102% (inactive) | 108% (inactive) | 89.5% (inactive) | 2.91% (inactive) | 86.6 | 89.5 | -3.97% (inactive) | 0.33% (inactive)
7 | O=C(CN1C(=O)c2cccc3cccc1c23)NCC1CCCO1 (stereo not given) | 104 | 116% (inactive) | 104% (inactive) | 98.8% (inactive) | 96.5% (inactive) | 1.85% (inactive) | 94.7 | 96.5 | 1.05% (inactive) | 1.97% (inactive)
8 | c1ccc(Cc2nnc3n2CCCCC3)cc1 | 99 | 90% (inactive) | 99% (inactive) | 93.9% (inactive) | 99.2% (inactive) | 1.42% (inactive) | 97.7 | 99.2 | -7.2% (inactive) | 0.82% (inactive)
9 | Cc1nc2cc(-n3ccc(=O)cc3)ccc2n1-c1ccccc1 | 102 | 93% (inactive) | 102% (inactive) | 79.7% (inactive) | 90.5% (inactive) | 13.4% (inactive) | 77.1 | 90.5 | -2.93% (inactive) | -3.49% (inactive)
10 | Cn1c(SCc2nnc3n2CCCCC3)nc2ccccc21 | 103 | 98.5% (inactive) | 103% (inactive) | 98.3% (inactive) | 98.2% (inactive) | 4.2% (inactive) | 94 | 98.2 | -6.67% (inactive) | 2.54% (inactive)
11 | O=C(Nc1ccc(F)cc1)c1cccc2c1C(=O)N(Cc1ccccn1)C2 | 95.5 | 90% (inactive) | 95.5% (inactive) | 87.5% (inactive) | 96% (inactive) | 16.1% (inactive) | 79.9 | 96 | -0.92% (inactive) | -3.06% (inactive)
12 | CCOC(=O)c1c(NC(=O)c2cccs2)sc2c1CCN(C(=O)OCC)C2 | 174 | 13% (active) | 174% (inactive) | 6.86% (active) | 23.3% (active) | -2.25% (inactive) | 25.5 | 23.3 | 0.39% (inactive) | -1.8% (inactive)
13 | CCOc1cc(C2C(C(=O)c3ccccc3)=C(C(=O)OC)Nc3nnnn32)ccc1O (stereo not given) | 113 | 96% (inactive) | 113% (inactive) | 91.6% (inactive) | 97.6% (inactive) | 16.4% (inactive) | 81.2 | 97.6 | -1.84% (inactive) | -5.45% (inactive)
14 | CCOC(=O)c1ccc2nc(C)c3c(c2c1)OC(C)C3 (stereo not given) | 92 | 124% (inactive) | 92% (inactive) | 97.1% (inactive) | 87.9% (inactive) | 11% (inactive) | 76.9 | 87.9 | -2.6% (inactive) | -5.67% (inactive)
15 | CCOC(=O)C1=C(NC#N)OC(C)=C(C)C1c1ccc(O)cc1 (stereo not given) | 92.5 | 79% (inactive) | 92.5% (inactive) | 95.1% (inactive) | 90.3% (inactive) | 3.92% (inactive) | 86.4 | 90.3 | 0.27% (inactive) | 0.65% (inactive)
16 | Cc1ccc(OCCC(=O)OCC(=O)C(C)(C)C)cc1 | 81.5 | 92.5% (inactive) | 81.5% (inactive) | 94.2% (inactive) | 92.8% (inactive) | 7.79% (inactive) | 85 | 92.8 | 0.26% (inactive) | -3.67% (inactive)
